Results: publication PMC2232892 (The Journal of General Physiology, 2000)
Read-outs that look alike come from different tables or passages of the source.

Tests used:
Shaker B, ShB Δ6-46 [1] = target: T1, Shaker B, ShB Δ6-46 (Drosophila melanogaster, UniProt P08510, DEL6-46); type: cell-based; settings: for Kd: read-out: apparent Kd for external TEA block
Method in brief: (§1)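 Oocytes were defolliculated for 60–90 min with 2 mg/ml collagenase in Ca-free OR-2, injected with channel RNA, and held at 18°C in ND-96 with penicillin/streptomycin. Inside-out or outside-out macropatches were recorded 1–5 d later at 20–22°C, filtered at 5 kHz. External solution (mM): 5 KCl, 135 NMDG-Cl, 2 CaCl2, 2 MgCl2, 10 HEPES, pH 7.2. Internal solution: 110 KCl, 25 KOH, 10 EGTA, 10 HEPES, pH 7.2.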

T449Y Shaker channels [2] = target: T2, T449Y Shaker channels (Drosophila melanogaster, UniProt P08510, DEL6-46/T449Y); type: cell-based
Method in brief: as §1

Shaker B, ShB Δ6-46 [3] = target: T1, Shaker B, ShB Δ6-46; settings: wild-type Shaker channels; ref Heginbotham and MacKinnon 1992; Newland et al. 1992; cited from earlier work
T449Y Shaker channels [4] = target: T2, T449Y Shaker channels; settings: ref Heginbotham and MacKinnon 1992; cited from earlier work
RBK1 (rKv1.1) channels = settings: ref Newland et al. 1992; cited from earlier work

Compound	interaction parameter Q (external TEA antagonism of internal TEA block) (Shaker B, ShB Δ6-46 [1]; K+ solutions, 0-100 mM external TEA, Ko = 17 mM, 0 mV)	interaction parameter Q (external vs internal TEA) (Shaker B, ShB Δ6-46 [1]; Rb+ solutions)	Kd (Shaker B, ShB Δ6-46 [1]; 20 mM internal K+ and 50 mM internal Na+) [mM]	Kd (Shaker B, ShB Δ6-46 [1]; 50 mM internal K+ (data not shown)) [mM]	Kd (Shaker B, ShB Δ6-46 [1]; 115 mM internal Na+ (20 mM K+)) [mM]	interaction parameter Q (external vs internal TEA) (T449Y Shaker channels [2]; K+ solutions)	current blocked by 2 mM internal TEA (T449Y Shaker channels [2]; absence of external TEA) [%]	current blocked by 2 mM internal TEA (T449Y Shaker channels [2]; presence of 1 mM external TEA) [%]	δ (electrical distance of external block) (Shaker B, ShB Δ6-46 [3])	electrical distance of external block (T449Y Shaker channels [4])	interaction parameter Q (external vs internal TEA) (RBK1 (rKv1.1) channels)	apparent zδ (voltage dependence of block, Woodhull equation) (Shaker B, ShB Δ6-46 [1]; 0.25 mM external gallamine, wild-type channels)	interaction parameter Q (external gallamine antagonism of internal TEA block) (Shaker B, ShB Δ6-46 [1]; K+ solutions, several external gallamine concentrations)	block by 0.25 mM external gallamine compared with wild-type channels (T449Y Shaker channels [2]; same concentration as on wild-type, reduced voltage sensitivity)
CC[N+](CC)(CC)CC [TEA, tetraethylammonium]	4.6	1	7.5 ± 0.85	17.6 ± 2.7	7.6 ± 1.2	5.2	77 ± 0.4	64 ± 7	~0.15	0.04	5.3	–	–	–
CC[N+](CC)(CC)CCOc1cccc(OCC[N+](CC)(CC)CC)c1OCC[N+](CC)(CC)CC [gallamine, Gallamine triethiode]	–	–	–	–	–	–	–	–	–	–	–	0.28	2	considerably more effective
